ChEMBL document CHEMBL4265871, “Novel alkylated azoles as potent antifungals” (Eur J Med Chem, 2017)
Converted amounts (≈) assume the structure as drawn. The source made the active and inactive calls. The rule behind the calls is not given here.

Columns and labels:
[1] = Selectivity index, ratio of EC50 for toxicity in human A549 cells to MIC50 for antifungal activity against Candida glabrata ATCC 2001; format: cell-based; conditions: read-out: Selectivity Index
Outline: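 Selectivity index is the EC50 against the mammalian line (A549 or BEAS-2B) divided by the MIC against the given fungal strain.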

Candida albicans [2] = assay: Antifungal activity against ITC and FLC-resistant Candida albicans ATCC MYA-1003 incubated for 48 hrs by modified CLSI M27-A3 protocol based method; format: functional; conditions: ATCC MYA-1003, 48 h
Outline: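 Because these Candida strains show trailing growth, MIC-2 was read, meaning 50% growth inhibition. Caspofungin and voriconazole were tested here; other controls came from earlier work.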

in vitro = conditions: mouse, mouse erythrocytes
[3] = Selectivity index, ratio of EC50 for toxicity in human BEAS2B cells to MIC50 for antifungal activity against ITC and FLC-susceptible Candida albicans ATCC MYA-2876; format: cell-based; conditions: BEAS-2B cells, read-out: Selectivity Index
Outline: (§1)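 Ratio of the compound's EC50 against BEAS-2B cells to its MIC against the named C. albicans strain. […] For C. albicans strains other than ATCC 10231, trailing growth meant MIC-2 was taken, meaning 50% growth inhibition.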

[4] = Hemolytic activity in mouse erythrocytes assessed as hemolysis level at 1.95 ug/ml incubated for 1 hr at 37 degC; format: ADME, cell-based, Erythrocyte; conditions: read-out: Activity
Outline: (§2)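 Mouse erythrocytes incubated 1 h at 37 °C with test agents over 1.95 to 125 µg/mL. Percent lysis is read for each concentration.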

[5] = Toxicity in human BEAS2B cells assessed as reduction in cell viability incubated for 24 hrs by resazurin dye based assay; conditions: BEAS-2B cells
Outline: (§3)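 Toxicity tested in the nucleated lines A549 and BEAS-2B to give EC50 values. Selectivity index is EC50 against the mammalian line divided by the MIC against a given fungal strain.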

[6] = Selectivity index, ratio of […] for toxicity in human A549 cells to MIC50 for antifungal activity against Aspergillus terreus ATCC MYA-3633; format: cell-based; conditions: read-out: Selectivity Index
[7] = Selectivity index, ratio of EC50 for toxicity in human BEAS2B cells to MIC50 for antifungal activity against Candida krusei ATCC 6258; conditions: BEAS-2B cells
[8] = Hemolytic activity in mouse erythrocytes assessed as hemolysis level at 15.6 ug/ml incubated for 1 hr at 37 degC; format: ADME, cell-based, Erythrocyte; conditions: read-out: Activity; outline: as §2
[9] = Selectivity index, ratio of EC50 for toxicity in human BEAS2B cells to MIC50 for antifungal activity against ITC and FLC-susceptible Candida albicans ATCC MYA-2310; format: cell-based; conditions: BEAS-2B cells, read-out: Selectivity Index; outline: as §1
[10] = Selectivity index, ratio of EC50 for toxicity in human A549 cells to MIC for antifungal activity against Candida parapsilosis ATCC 22019
Aspergillus flavus = assay: Antifungal activity against Aspergillus flavus ATCC MYA-3631 incubated for 48 hrs by CLSI M38-A2 protocol based method; format: functional; conditions: ATCC MYA-3631, 48 h, read-out: MIC100
[11] = Toxicity in human A549 cells assessed as reduction in cell viability incubated for 24 hrs by resazurin dye based assay; outline: as §3
[12] = Selectivity index, ratio of EC50 for toxicity in human BEAS2B cells to MIC for antifungal activity against Candida parapsilosis ATCC 22019; conditions: BEAS-2B cells
Pichia kudriavzevii = assay: Antifungal activity against Candida krusei ATCC 6258 incubated for 48 hrs by modified CLSI M27-A3 protocol based method; format: functional; conditions: ATCC 6258, 48 h, read-out: MIC100
Outline: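 For C. albicans ATCC 10231, C. krusei ATCC 6258 and C. parapsilosis ATCC 22019, MIC-0 was read, meaning complete growth inhibition. For azole controls, MIC-2 (50% growth inhibition) was reported instead. Caspofungin and voriconazole were tested here; other controls came from earlier work.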

[13] = Selectivity index, ratio of […] for toxicity in human BEAS2B cells to MIC50 for antifungal activity against Aspergillus nidulans ATCC 38163; format: cell-based; conditions: BEAS-2B cells, read-out: Selectivity Index
Candida albicans [14] = assay: Induction of membrane permeabilization in Candida albicans ATCC 10231 at 1 to 4 times MIC incubated for 1 hr by propidium iodide staining based fluorescence microscopy; format: functional, organism-based
Outline: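 C. albicans ATCC 10231 treated at 1× and 4× MIC and stained with propidium iodide, a membrane-impermeant dye, to detect membrane damage. Untreated cells, FLC (7.8 µg/mL) and KANB (C14) (7.8 µg/mL) serve as comparators.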

| Compound | selectivity ratio [1] | MIC50 (Candida albicans [2]) [µM] | hemolysis at 1 h, 62.5 ug/ml (in vitro) [%] | selectivity ratio [3] | hemolysis at 1 h, 1.95 ug/ml [4] [%] | EC50 at 24 h [5] [µg/mL] | selectivity ratio [6] | selectivity ratio [7] | hemolysis at 1 h, 15.6 ug/ml [8] [%] | selectivity ratio [9] | selectivity ratio [10] | MIC (Aspergillus flavus) [µM] | EC50 at 24 h [11] [µg/mL] | selectivity ratio [12] | MIC (Pichia kudriavzevii) [µM] | selectivity ratio [13] | Activity (Candida albicans [14]) |
| --- | --- | --- | --- | --- | --- | --- | --- | --- | --- | --- | --- | --- | --- | --- | --- | --- | --- |
| CCCCCCC(O)(Cn1cncn1)c1ccccc1F (stereo not given) | 32 | 13.4 (≈ 3.9 µg/mL) | 28.8 | 32 | 0 | > 31.3 | 8 | 522 | 0 | 32 | 261 | 53.5 to 107 (≈ 15.6 to 31.3 µg/mL) | > 31.3 | 261 | 0.21 (≈ 0.0612 µg/mL) | 65 |  |
| CCCCCCCCC(O)(Cn1cncn1)c1ccc(F)cc1F (stereo not given) | 6 | 5.8 (≈ 1.96 µg/mL) | 69 | 7 | 0 | 13 (≈ 38.5 µM) | 2 | 54 | 66.7 | 7 | 200 | 92.8 (≈ 31.3 µg/mL) | 12 (≈ 35.6 µM) | 217 | 0.71 (≈ 0.24 µg/mL) | 27 | inactive |
| CCCCCCC(O)(Cn1cncn1)c1ccc(Cl)cc1 (stereo not given) | 1 | 6.3 (≈ 1.94 µg/mL) | 83.9 | 4 | 0 | > 31.3 | 2 | 16 | 0 | 1 | 1 | > 102 | 38 (≈ 123 µM) | 1 | 6.3 (≈ 1.94 µg/mL) | 8 |  |
| CCCCCCC(O)(Cn1cncn1)c1ccccc1Cl (stereo not given) | 32 | 25.3 (≈ 7.79 µg/mL) | 81.7 | 32 | 0 | > 31.3 | 65 | 261 | 0 | 16 | 261 | 6.3 to 12.7 (≈ 1.94 to 3.91 µg/mL) | > 31.3 | 261 | 0.39 (≈ 0.12 µg/mL) | 522 |  |
| CCCCCCC(O)(Cn1cncn1)c1ccc(F)cc1 (stereo not given) | 4 | 26.8 (≈ 7.81 µg/mL) | 7 | 4 | 0 | > 31.3 | 2 | 32 | 0 | 4 | 65 | > 107 | > 31.3 | 65 | 3.3 (≈ 0.962 µg/mL) | 16 |  |
| CCCCCC(O)(Cn1cncn1)c1ccccc1F (stereo not given) | 38 | 14.1 (≈ 3.91 µg/mL) | 0 | 32 | 0 | > 31.3 | 9 | 522 | 0 | 32 | 308 | 28.1 (≈ 7.79 µg/mL) | 37 (≈ 133 µM) | 261 | 0.22 (≈ 0.061 µg/mL) | 65 |  |
| CCCCC(O)(Cn1cncn1)c1ccc(F)cc1F (stereo not given) | 1 | 13.9 (≈ 3.91 µg/mL) | 0 | 5 | 0 | 36 (≈ 128 µM) | 2 | 600 | 0 | 1 | 1040 | 55.5 (≈ 15.6 µg/mL) | > 31.3 | 1200 | 0.21 (≈ 0.0591 µg/mL) | 19 |  |
| CCCCCC(O)(Cn1cncn1)c1ccc(F)cc1 (stereo not given) | 4 | > 113 |  | 4 |  | 33 (≈ 119 µM) | 1 | 34 |  | 8 | 65 | > 113 | > 31.3 | 69 | 3.5 (≈ 0.971 µg/mL) | 8 |  |
| CCCCCC(O)(Cn1cncn1)c1ccccc1Cl (stereo not given) | 32 | 26.5 (≈ 7.79 µg/mL) | 0 | 32 | 0 | > 31.3 | 2 | 32 | 0 | 32 | 261 | > 106 | > 31.3 | 261 | 3.3 (≈ 0.97 µg/mL) | 32 |  |
| CCCCCC(O)(Cn1cncn1)c1ccc(Cl)cc1 (stereo not given) | 8 | 6.6 (≈ 1.94 µg/mL) |  | 2 |  | > 31.3 | 1 | 261 |  | 2 | 522 | > 106 | > 31.3 | 522 | 0.41 (≈ 0.12 µg/mL) | 4 |  |
